For the data set, the system named is MS2 coat protein. Briefly: apparent Kd, MS2 coat protein; higher = weaker binding; RNA-MaP array; FMN 200 µM where present. The gist of the method:
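Green signal was scaled to red-channel RNA signal and control-cluster median Fmax, and the apparent Kd was taken as the median of filtered per-cluster binding-curve fits. The binding series used SNAP-549-labelled MS2 coat protein from 0.7 or 1.5 nM, doubling to 3 µM, on designs transcribed by stalled E. coli RNA polymerase on Illumina sequencing-chip clusters. Each series ran without and then with constant ligand in 100 mM Tris-HCl pH 7.5, 80 mM KCl, 4 mM MgCl2, BSA, DTT, yeast tRNA and Tween-20.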

The mark [1] stands for this setting: designed as: OFF switch for flavin mononucleotide, no ligand.
[2] abbreviates: ligand present: flavin mononucleotide, designed as: OFF switch for flavin mononucleotide.
Setting [3] is: designed as: ON switch for flavin mononucleotide, no ligand.
Setting [4] is: ligand present: flavin mononucleotide, designed as: ON switch for flavin mononucleotide.

With “GUAGUGUGAGGAUAUGAUUAAUAGACGGGAUUGCGACUGCAUCAGAAGGCACAUGAGGAUCACCCAUGUAUGAA”, the “apparent Kd” value was determined as 18.8 nM under setting [1] and 51.9 nM under setting [2].
With “GUGCACACUCGAGGAUAUCGGAGAGUACUCCUUCGAGAAGGCGAUUCGUGCCGUGUUAUUCUGGACAUGAGGAUCACCCAUGUG”, the “apparent Kd” value under setting [3] was determined as 125 nM and the “apparent Kd” value under setting [4] was determined as 39.9 nM.
As for “AGUGCUAUGUAGAAGGCAGAUCUGAUUCAGAUCUGAGGAUAUACAUGAGGAUCACCCAUGUUAUGCACCAGCACGAGAGUGCAA”, the “apparent Kd” value came to 8.2 nM under setting [1] and 17.5 nM under setting [2].
As to “GGGUGGGUACAGAAGGGAGUGAUGGGUUUUUGGUUUGACAUGAGGAUCACCCAUGUUUAUCUGGUUCAGGAUAUGUAGUGGUGG”, the “apparent Kd” value runs as follows: under setting [3], 149 nM; under setting [4], 97.3 nM.
As for “GUGGUCAGACAUGAGGAUCACCCAUGUGGAAUAAAUAACAGACAGGAUAUCCAAUAUAGGAUAUAGGAGAAGGGUCGAUUGGUG”, the “apparent Kd” value worked out at 73.1 nM under setting [3] and 74.2 nM under setting [4].
“AAGAGUAGAGGAUAUACGAAAAAAGAGUCGAAAGACUCGGGACAUGAGGAUCACCCAUGUAGAAGGCUACUCAA”: the “apparent Kd” value was found to be 25.4 nM under setting [1] and 120 nM under setting [2].
On to “CAUAAGUCAGAGAAGGCGUACAUGCCCAGACUGUGACGGAUGACGACAUGAGGAUCACCCAUGUACGAGGAUAUCUGAGCAAUC”, for which the “apparent Kd” value stood at 22.9 nM under setting [1] and 168 nM under setting [2].
In the case of “CAGCUUUACGAGGAUAUGGAAGGAGUCAACUUGCCAGAAGGUGUAACAUGAGGAUCACCCAUGUGGCCCGUGAC”, the “apparent Kd” value is, setting by setting: under setting [1], 66.1 nM; under setting [2], 69.4 nM.
With “AGCUGUGGCCGAGGAUAUCUGAAACUCAAAACCGAAAUAUAAUCGGACAUGAGGAUCACCCAUGUAGAGAAGGCGGUCUCAGCA”, the “apparent Kd” value by setting is: under setting [1], 165 nM; under setting [2], 307 nM.
On to “UUGGACGUCGUAGGAUAUGUAGGAUAUUCCUACAUGAGGAUCACCCAUGUUGACAUGGAAGAAGGACAGAAGGACGACGUCCAU”, for which the “apparent Kd” value reads like this: under setting [3], 173 nM; under setting [4], 4.59 nM.
On to “CAUACACAUGAGGAUCACCCAUGUGAGGAUAUGCGUACGUUGUCCGUAGGCGACGUGCGCAGAAGGCGCGAGGU”, for which the “apparent Kd” value reads like this: under setting [1], 37.7 nM; under setting [2], 35.9 nM.
Taken in the same sequence, the figures for “GGGUAGGUAGGAUAUGCGUGCAGGGUGUCUUCCAAUGAUCAACAUGAGGAUCACCCAUGUAGAAGGAUCGAGCU” were 331 nM and 319 nM.
With “CUGCCUUAUGUAGGAUAUGCAUAGCGUUGCUAUGCAGAAGGACAUGAGGAUCACCCAUGUAUGUUAUCAAUACAUAUCUGGCAG”, the “apparent Kd” value under setting [1] was 16.9 nM and the “apparent Kd” value under setting [2] was 53.2 nM.
“UUCUUGGCAGGAUAUGCUUUUUUAGACAUGAGGAUCACCCAUGUGUUUAUUUUUUUUUUUGCAGAAGGGCCUUAAU”: the “apparent Kd” value is, setting by setting: under setting [1], 16.4 nM; under setting [2], 19.5 nM.
For the sequence “AUGCUUUAUGUAGGAUAUGCAUACUGUUAGUAUGCAGAAGGACAUGAGGAUCACCCAUGUAUAUUAUUAUUACAUAUCAUACAU”, the “apparent Kd” value runs as follows: under setting [1], 26 nM; under setting [2], 311 nM.
As for “CGGUCGAUGUAAGGAUAUCGACUGGAUAACAGUCGAGAAGGUACAUGAGGAUCACCCAUGUAAUCCAAUAAUAAAUAACGACCG”, the “apparent Kd” value is, setting by setting: under setting [1], 11.4 nM; under setting [2], 23.2 nM.
For “UUAAAUCAUGUAGGAUAUGCAUGGCGAAGCUACGCAGAAGGACAUGAGGAUCACCCAUGUUAUAGCUUCCAAGUUAGGAGGCAA”, the “apparent Kd” value under setting [1] turned out to be 85.7 nM and the “apparent Kd” value under setting [2] was found to be 191 nM.
As to “AGGAAGUUAGGAUAUGCUGCUCGUCACUUGCGUGAUGAGUAGCAGAAGGAACAUGAGGAUCACCCAUGUAAAAA”, the “apparent Kd” value reads like this: under setting [1], 27.7 nM; under setting [2], 22.2 nM.
On to “UAUGGUUAAGUCAGGAUAUACGUGCAGAUAUCUGAGUAGAAGGGACAUGAGGAUCACCCAUGUAUGGUAGUGUU”, for which the “apparent Kd” value worked out at 79.9 nM under setting [1] and 132 nM under setting [2].
For “GGGUACAUCGGAGGAUAUCAUGUAAAUACAUGAGGAUCACCCAUGUCGAUGGAGACAUCGGAGAUUGAGAAGGCCGCUGUACCG”, the “apparent Kd” value runs as follows: under setting [3], 176 nM; under setting [4], 9.92 nM.
With “CCGAAUGUCACAGGAUAUGGUCCGGGCACGGGACCAGAAGGGUGAUCUCACAUGAGGAUCACCCAUGUGCAGGCGUUAGGCUGC”, the “apparent Kd” value turned out to be 18.6 nM under setting [3] and 86 nM under setting [4].
Consider “UUGUUAGGGAGAGGAUAUUGACAUGAGGAUCACCCAUGUACUUGGGAGUGUUUACUGAAUUCUCACGAGAAGGCUUACAAAUUU”, for which the “apparent Kd” value under setting [1] was 175 nM and the “apparent Kd” value under setting [2] is 147 nM.
Turning to “GAACCACAUGAGGAUCACCCAUGUCUAAGAAAUUAAGGAUAUGCACAAAAGGAAAUAACUGCAGAAGGUAAACGAA”, the “apparent Kd” value under setting [3] stood at 33.4 nM and the “apparent Kd” value under setting [4] amounted to 27.4 nM.
Regarding “UCCAAAUCGUAGAAGGGUGACAUGAGGAUCACCCAUGUGCAGCGGCCGUGAACGGCCACGCUGCCACAGGAUAUACGAUGGAGU”, the “apparent Kd” value is, setting by setting: under setting [3], 48.4 nM; under setting [4], 74 nM.
Regarding “AAAAAACAUGAGGAUCACCCAUGUGAGGAUAUCGAAAAGUCAAAGAAAAAGACGAAAACGAGAAGGCGCAAAAA”, the “apparent Kd” value is, setting by setting: under setting [1], 49.6 nM; under setting [2], 45.5 nM.
The like results for “CCAUGGUGGGCAGGAUAUCGUCCAGCUUGCAGACGAGAAGGGCUUAAACAUGAGGAUCACCCAUGUGAAAAGCGGGUUGUCCAA” were, in that order, 26.5 nM and 131 nM.
As for “GGAUAGGACAGAGGAUAUACGUGCUAGAGAUACUAGCAAAAUUUCCUCACAUGAGGAUCACCCAUGUAGAAGGCUGUCCUACCG”, the “apparent Kd” value was determined as 17 nM under setting [1] and 484 nM under setting [2].
Regarding “AACCUAAAACAGAAGGCCAGCUACAUGAGGAUCACCCAUGUCGAAUCAUGGAGGAUAUGUUGUUAUUUACUCGCAGAUGAGUGC”, the “apparent Kd” value reads like this: under setting [3], 28.1 nM; under setting [4], 5.51 nM.
“UGGUACUAGGGAGGAUAUAGGAAGAUACAUGAGGAUCACCCAUGUUUAAGAAUGCCGAGAGGCAACUAGAAGGCCCUAGUACCU”: the “apparent Kd” value under setting [3] is 5 nM and the “apparent Kd” value under setting [4] is 4.74 nM.
“UUACUCAUGUAAGGAUAUGCAGCCGUUUCGGCUGCAGAAGGUACUAUAAUACAUGAGGAUCACCCAUGUCUAUAAAAUAAAGGC”: the “apparent Kd” value by setting is: under setting [3], 48.9 nM; under setting [4], 50.2 nM.
For “GCGUAUUUAAGAUUUAUAAAACAGUCAGAAGGUGAUAAGACGACAUGAGGAUCACCCAUGUAAUUCAAGGAUAUGAAAAUGCGC”, the “apparent Kd” value under setting [3] is 48.6 nM and the “apparent Kd” value under setting [4] was 22.1 nM.
Turning to “AUACUGAGCGUAAGUUACCUGAACAUGAGGAUCACCCAUGUGGAGGAUAUUGACCUAGCAAAGCUCGAGAAGGCCACUGGGAUG”, the “apparent Kd” value is, setting by setting: under setting [1], 24.8 nM; under setting [2], 19.1 nM.
As to “UGGCGUUGAGGAUAUACAUUGAAUAAGAUUCAUGUAAAACUACAUGAGGAUCACCCAUGUAGAAGGCAAUGCCU”, the “apparent Kd” value was 16.9 nM under setting [1] and 27.7 nM under setting [2].
On to “ACAUGAGGAUCACCCAUGUUCACAUAGGAUAUUGAUUAUAUUGGUUUUAGAAUAGUAAUUAACCUCAAGAAGGAUGCCUGAUCU”, for which the “apparent Kd” value runs as follows: under setting [3], 12.5 nM; under setting [4], 10.9 nM.
Regarding “AAUUGACACGUAGGAUAUCGCUUUAAUUUAACACGAGAAGGACGUACAUGAGGAUCACCCAUGUUAAAUGGUGUAGAUUAAUUG”, the “apparent Kd” value was determined as 167 nM under setting [1] and 382 nM under setting [2].
With “GUAGCAUACCAAGGAUAUUUAGGGCUUUGAUAGACAUGAGGAUCACCCAUGUGGCGUUAGUCACGGGAGAAGGUGGUAUGCUAC”, the “apparent Kd” value is, setting by setting: under setting [3], 383 nM; under setting [4], 81.9 nM.
Regarding “UGUUGUAUUACAGGAUAUCUAUUAUUAUUAUUUAGAGAAGGGUAUUCACAUGAGGAUCACCCAUGUAUAUACGAGGAAGUUGUG”, the “apparent Kd” value runs as follows: under setting [3], 43.7 nM; under setting [4], 45.5 nM.
Taken in the same sequence, the figures for “GCUUCACAUGAGGAUCACCCAUGUCUUCGGAGUCGAGGAUAUGGUAACUGUAAACAGUUGCCAGAAGGCGAGGAGC” were 59.6 nM and 35.5 nM.
In the case of “GCCAUCGCAUGAGGAUAUGGUCUGGUUUCCAGACCAGAAGGCAUGUCAUAAGACAUGAGGAUCACCCAUGUAGUUAAGAUGGCA”, the “apparent Kd” value by setting is: under setting [3], 714 nM; under setting [4], 47.7 nM.
In the case of “UUUAUUAAUUAGAAGGCAUGAUGAAUUACAAUAGACAUGAGGAUCACCCAUGUGUAUUCAUGUCAUGAGGAUAUAGUCAUAUAU”, the “apparent Kd” value by setting is: under setting [3], 10.3 nM; under setting [4], 7.27 nM.
Taken in the same sequence, the figures for “AACAAUCUAUCUGAGGAUAUCAUGAAAAAAACAUGAGGAUCACCCAUGUGCAGGAAAACUGCAUAUGAGAAGGCAGAUAGAUUGA” were 702 nM and 27 nM.
Consider “AUGUUACAUGAGGAUCACCCAUGUGAGGAUAUGUGUACCGGUAAAAAAGUGAUUGGCCACAGAAGGCAUUUGGA”, for which the “apparent Kd” value by setting is: under setting [1], 33.2 nM; under setting [2], 35.7 nM.
Consider “CAUUAUGUUGAGGAUAUGCGCCGGCUCGCUGGCACAGAAGGCGACACAUGAGGAUCACCCAUGUCAGUUCGCGA”, for which the “apparent Kd” value is 12.2 nM under setting [1] and 14.8 nM under setting [2].
The like results for “GGUGCGUAUGUGAGGAUAUGCUGGUCCUUGGCUCGGCAGAAGGCACAUGAGGAUCACCCAUGUGGUGUCGUUCC” were, in that order, 52.5 nM and 222 nM.
As to “GUAGCAUACCGAGGAUAUUCAGGGCGUGGGUAAACAUGAGGAUCACCCAUGUGGCGAAAGCCUAGGGAGAAGGCGGAAUGCUAC”, the “apparent Kd” value under setting [3] was 151 nM and the “apparent Kd” value under setting [4] was determined as 130 nM.
In the case of “CGAUAAUAUAGUUAUCCGUAGCGAACAUGAGGAUCACCCAUGUAGGAUAUGUUACUAAACUAGUAACAGAAGGACAUGAGUCUU”, the “apparent Kd” value came out at 28.5 nM under setting [1] and 178 nM under setting [2].
Consider “ACUACGUUAGCGAUAUGAUCGAGAGAUCAUGUCGCUAUAUUUAGAAGGACAUGAGGAUCACCCAUGUAGGAUAUGGGUCGUGGA”, for which the “apparent Kd” value by setting is: under setting [3], 158 nM; under setting [4], 35.7 nM.
Consider “GUCACACACCGCUCCGUGUCUGACAUGAGGAUCACCCAUGUGAGAAGGUAGCGUCGCAGUGACGUUAAGGAUAUCACGUACAGA”, for which the “apparent Kd” value worked out at 4.81 nM under setting [1] and 5.2 nM under setting [2].

One may read the apparent Kd as a dissociation constant that holds for the conditions of the assay.

These data come from the EternaBench riboswitch data.
